In ChEMBL document CHEMBL3826882, “Discovery of 1-((2R,4aR,6R,7R,7aR)-2-Isopropoxy-2-oxidodihydro-4H,6H-spiro[furo[3,2-d][1,3,2]dioxaphosphinine-7,2'-oxetan]-6-yl)pyrimidine-2,4(1H,3H)-dione (JNJ-54257099), a 3'-5'-Cyclic Phosphate Ester Prodrug of 2'-Deoxy-2'-Spirooxetane Uridine Triphosphate Useful for HCV Inhibition” (J Med Chem, 2016) one finds Cmax and Drug metabolism data, which are given here for two molecules.

Series [1] is described as follows: Cmax in rat liver at 50 mg/kg, po. Also on record: dose 50 mg/kg, route oral. The series is classed as ADME, organism-based.
A short description of series [2]: Cmax in rat plasma at 50 mg/kg, po. The class given is ADME, organism-based. Further details: dose 50 mg/kg, route oral.
In another series the test system is Hepatocyte. As to the kind of experiment: Prodrug conversion in human primary hepatocytes assessed as 2'-deoxy-2'-spirooxetane uridine triphosphate level per million cells at 62.5 uM after 4 hrs using radiolabelled compound by LC-MS/MS analysis. The class given is ADME, cell-based. The gist of the method: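 Study A: fresh primary hepatocyte cultures from mouse, rat, dog and human incubated with tritiated prodrug at 2 or 62.5 µM for 4 or 24 h. Triphosphate in cell lysates reported as pmol/million hepatocytes. Duplicate or single measurements.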

What is called Cmax is the maximum level reached in the sampled fluid or tissue. Take `CC(C)O[P@@]1(=O)OC[C@H]2O[C@@H](n3ccc(=O)[nH]c3=O)[C@@]3(CCO3)[C@@H]2O1`: the Cmax in series [1] came out at 944 ng/g; in series [2], 1290 ng/mL.
For `[3H]C1O[P@](=O)(OC(C)C)O[C@@H]2[C@@H]1O[C@@H](n1ccc(=O)[nH]c1=O)[C@@]21CCO1` (stereo partly drawn), the Drug metabolism in the series on Hepatocyte stood at 0.24 pmol.
